This passage reports cytotoxicity results from ChEMBL document CHEMBL4513216, “Probing the Open Global Health Chemical Diversity Library for Multistage-Active Starting Points for Next-Generation Antimalarials” (ACS Infect Dis, 2020).

SMILES strings stand for the structures.

The series can be described thus: Toxicity liver stage against HepG2, at 10uM. In kind it is cell-based. Also on record: test concentration 10 uM, cell line HepG2-A16-CD81EGFP. Conditions: human, HepG2-A16-CD81EGFP cells; read-out: INHIBITION
An outline of the steps: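 Uninfected HepG2-A16-CD81EGFP cells, 3 × 10^3 per well, 1536-well, plated on prespotted compound at 10 μM final, parasite-free screening media added to match infected plates; puromycin 10 μM positive, DMSO 0.5% negative; run in parallel with 48 h PbLuc assay at 37 °C, 5% CO2; viability by CellTiter-Glo luminescence, normalized to controls.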

`CS(=O)(=O)NCCCNc1ccc(C(F)(F)F)cc1C#N`: the cytotoxicity at 10 µM was -2.18%.
`Cc1nc[nH]c1CN1CCCN(c2nc3ccccc3s2)CC1`: the cytotoxicity at 10 µM amounted to 33%.
For the molecule `Cc1noc([C@@]23CCO[C@@H]2CCN(C(=O)CCC(C)C)C3)n1`, the cytotoxicity at 10 µM was determined as 10.3%.
The same measure for `Cn1cc(CN2CCCC(CCc3ccc(F)cc3F)C2)cn1` (stereo not given): -10.4%; for `CN(Cc1cccs1)C(=O)CN1C(=O)c2cc(Cl)c(Cl)cc2C1=O`: -6.13%; for `O=S(=O)(c1ccccc1)N1CCCN(CCCn2ccnc2)CC1`: -9.17%.
The same measure for `c1ncn(CC2CN(Cc3nc(-c4ccsc4)no3)CCO2)n1` (stereo not given): -4.72%.
Consider `COc1ccc(-c2cc(C3=NC(=CN4CCN(C)CC4)NO3)[nH]n2)cc1`, for which the cytotoxicity at 10 µM is -17.8%.
With `Cc1cccc(CN2CCC(c3nccn3CC(N)=O)CC2)n1` the figure was -5.41%; with `COCC1CN(Cc2ccccn2)Cc2cn(C)nc21` (stereo not given), -78.6%.
With `N#Cc1ccccc1C(=O)N1C[C@H](CO)C[C@H](CN2CCCC2)C1` the figure was -17%.
The same measure for `CC(C(=O)N(C)C1CCCCC1)S(=O)(=O)Cc1csc(-c2cccs2)n1` (stereo not given): -4.27%; for `CC1CN(Cc2noc(C3CC3)n2)CCN1Cc1noc(C2CC2)n1` (stereo not given): -5.5%.
Regarding `CCOCC(=O)Nc1nccn1Cc1ccccc1Cl`, the cytotoxicity at 10 µM is -0.678%.
Consider `CSCC1CCCN1CCc1ccncc1` (stereo not given), for which the cytotoxicity at 10 µM is 0.684%.
Take `O=C(Cc1cccc(F)c1)NCCNCC1CNc2ccnn2C1` (stereo not given): the cytotoxicity at 10 µM was 2.04%.
The same measure for `CC(C)CCC(=O)N1CCN(C(C)c2nnc(CC(C)C)o2)CC1` (stereo not given): -8.82%; for `O=C([C@@H]1COC[C@H]2CN(c3ccncn3)C[C@H]21)N1CCCC1`: -133%; for `CC(CO)(NC(=O)NCCc1ccc(Br)s1)C1CC1` (stereo not given): -2.43%.
The same measure for `Cc1cc(C2CCCN2CCCS(=O)(=O)c2ccccc2)no1` (stereo not given): -8.83%; for `O=C(c1ccc(OCC2CC2)nc1)N1CCCC(n2cncn2)C1` (stereo not given): -3.25%.
The same measure for `Cc1sc(CN)nc1-c1ccc(Cl)cc1`: -3.07%; for `N#Cc1ccc(OCCN2CCc3cncnc3C2)cc1`: -9.96%; for `COc1cc(Cl)c(NCc2c(C)noc2C)cc1OC`: 8.77%.
As for `Cc1cccc(C(=O)N2CCN(S(C)(=O)=O)[C@@H](C)C2)c1Cl`, the cytotoxicity at 10 µM came out at 5.58%.
With `CC(=O)N(C)C1CCC2(CC1)CNC(=O)c1cc(C)ccc1O2` (stereo not given) the figure was -35.4%; with `Cc1ccc(S(=O)(=O)CCC(=O)NCc2nnc3n2CCC3)cc1`, 3.55%.
As to `CCOc1ccc(CN(C)C2CCN(c3cc(C)nn3C)C2=O)cc1` (stereo not given), the cytotoxicity at 10 µM amounted to 1.66%.
With `COc1cccc(N2CCN(C(=O)COc3c(C)occc3=O)CC2)c1` the figure was -1.29%; with `CC(C)COCC1CN(C(=O)c2cscn2)Cc2ncn(C)c21` (stereo not given), -109%.
With `CCc1n[nH]c(C2CN(Cc3ncc(CC)o3)CCO2)n1` (stereo not given) the figure was -9.79%; with `CC(C)OCc1ncn2c1CN(Cc1nccs1)CCC2`, -83.6%.
With `Cc1ccc2[nH]c(CN(C)c3cc(CCN)nc(C)n3)nc2c1` the figure was 0%; with `O=C1NCC(C(=O)N(Cc2cccc(Br)c2)C2CC2)N1` (stereo not given), 1.56%; with `O=C(c1nccc2ccccc12)N(Cc1ccco1)CC1CCCO1` (stereo not given), -6.25%.
On to `CC1CN(CC(=O)Nc2nccs2)CCN1Cc1nccn1C` (stereo not given), for which the cytotoxicity at 10 µM was -15.4%.
On to `COc1ccc(C2=Nn3c(CN)nnc3-c3ccccc3C2)cc1`, for which the cytotoxicity at 10 µM was 8.55%.
For `CC(C)(C)Cc1nnc(NCc2cccc(C#N)c2)o1`, the cytotoxicity at 10 µM was -16.1%.
With `CC(C)CCn1[nH]c(CNc2ccc(F)cc2)nc1=O` the figure was 11.3%.
Regarding `CN(C)C(=O)c1cnc2n1CCN(Cc1ccsc1)C2`, the cytotoxicity at 10 µM was -68%.
With `CCOc1ccccc1C(CC(=O)Nc1ccccc1F)NC(C)=O` (stereo not given) the figure was -15.4%; with `COc1cc(C2(C(=O)N3CCN(CC(C)(C)O)CC3)CC2)ccc1C`, -0.0264%.
With `Cc1[nH]c2c(F)cccc2c1CC(=O)NCCCc1csc(N)n1` the figure was -3.57%; with `CC1N(c2cnn(C)c2)C(=O)COC12CCN(Cc1ccco1)CC2` (stereo not given), 1.2%; with `Cc1nc2n(n1)CC(NCc1nc3ccccc3o1)CC2` (stereo not given), -0.608%.
With `COc1cc(CC(=O)Nc2cccc(C(=O)N(C)C)n2)ccc1C` the figure was 2.25%; with `CS(=O)(=O)N1CC(c2n[nH]c3ncccc23)C1`, -23.4%; with `Cc1n[nH]c(C2CN(C(=O)c3ccnc(C4CC4)n3)CCO2)n1` (stereo not given), 1.85%.
Consider `Cc1cnc(N2CC[C@H]3[C@@H]2CCC(=O)N3c2cccnc2)nc1`, for which the cytotoxicity at 10 µM was -0.298%.
The same measure for `Cc1ccc(C(=O)N2CCO[C@H]3[C@H](OCc4ccccn4)CC[C@@H]32)o1`: -148%; for `O=C(CCc1cc2n(n1)CCN(Cc1ncc[nH]1)C2)N1CCCC1`: -5.77%; for `COc1ccc(CNC(=O)NCc2c(C)cc(C)[nH]c2=O)cc1`: -3.22%.
With `FC(F)(F)Cn1ccnc1CNCCn1cccn1` the figure was -6.4%; with `COc1ccccc1Oc1ncccc1CNC(=O)C1(C)CCCNC1` (stereo not given), -2.56%.
The same measure for `CCN(Cc1c(F)cccc1F)C(=O)c1ccncc1O`: -1.22%.
Take `CCOCC1CN(C(=O)c2cccn2C)Cc2cnn(CC3CC3)c21` (stereo not given): the cytotoxicity at 10 µM was determined as 8.37%.
With `Cc1cc(=O)n2ncnc2n1CC(O)c1ccccc1Cl` (stereo not given) the figure was 1.67%; with `Cc1cccc(CN2C[C@@H]3CN(C(=O)NC(C)C)C[C@@H]3C2=O)n1`, 2.91%.
The same measure for `O=C1CC2(CCNCC2)C(=O)N1c1cccc(F)c1`: 1.7%; for `COc1ccccc1C(=O)NCCC(=O)Nc1c(C)nn(C)c1C`: -9.49%; for `COCC(=O)N1CCc2[nH]nc(-c3ccc4c(c3)OCO4)c2C1`: -137%.
With `Cn1c(-c2ccccc2Cl)nc2cc(C(=O)NC(CO)CO)cnc21` the figure was -10.8%; with `Cc1cnc(Nc2cccc(C3CCCN3C(=O)CO)n2)s1` (stereo not given), -30.6%; with `CC(C)c1noc(-c2ccc(NCC3CCCOC3)nc2)n1` (stereo not given), -2.26%.
For the molecule `O=C(c1ccco1)N1CC[C@@H]2O[C@H](COCC3CCOCC3)CC[C@@H]21`, the cytotoxicity at 10 µM was 6.8%.
The same measure for `Cn1cc(CN2CCC[C@]3(C[C@H](Oc4ncccc4F)CO3)C2)cn1`: 9.92%; for `Fc1ccc(N2CCCN(Cc3ccc(-c4cc[nH]n4)o3)CC2)cc1`: 0.898%.
The same measure for `CCCNc1nnc(S(=O)(=O)CCOCC)s1`: 5.96%; for `c1cnn(CC2CCCN2Cc2cn3ccsc3n2)c1` (stereo not given): -10.2%.
The same measure for `CO[C@@H]1CC[C@H]2[C@H]1OCCN2CC1CCOCC1`: -20.3%.
On to `CC(C)c1cc(-c2nn3c(C(C)C)nnc3s2)[nH]n1`, for which the cytotoxicity at 10 µM worked out at 0.999%.
The same measure for `O=C(c1cnccn1)N1CC[C@H]2[C@@H]1CCC(=O)N2c1cccnc1`: -81.6%; for `CC(Cn1ccnc1)NCc1csc2c1CCCC2` (stereo not given): -3.37%.
The same measure for `Cc1cc2c(=O)n3c(nc2s1)CCN(C(=O)c1scnc1C)CC3`: -0.774%; for `Cc1nc(C(=O)N2CCOCC2)cc(N2CCC(C(N)=O)CC2)n1`: 1.82%.
With `Cc1nc(C)n(CC2CCCN(CCOc3ccc(F)cc3)C2)n1` (stereo not given) the figure was -3.33%.
Take `Cc1cnn(CC2CCCN2Cc2nc(C)c3ccccc3n2)c1` (stereo not given): the cytotoxicity at 10 µM was -8.94%.
As for `Cc1csc(C2CCCCN2C(=O)c2cn[nH]c2C)n1` (stereo not given), the cytotoxicity at 10 µM is -1.53%.
In the case of `FC1(F)CCN(Cc2cccnc2)CC12CCN(c1ccccc1)C2` (stereo not given), the cytotoxicity at 10 µM was -84.5%.
With `CC(Sc1nnc(C2CC2)n1CC(N)=O)c1ccc(F)cc1F` (stereo not given) the figure was -1.7%; with `COc1ccccc1CN(Cc1cccc(C)c1)C(=O)[C@@H](N)CC(=O)O`, -47.7%; with `Cc1cc(CN(C)C(=O)CN2CCCCCC2=O)no1`, 7.41%.
With `O=C(CCc1ccsc1)N(Cc1ccccn1)C1CC1` the figure was -4.87%; with `COc1cccc(C(=O)NS(=O)(=O)c2cccc(C#N)c2)c1`, -6.12%.
The same measure for `CN(CC(O)C(F)(F)F)C(=O)Nc1cccc(N2CCCC2)c1` (stereo not given): 5.48%; for `CSc1ccc(CCNC(=O)Cc2c(C)n[nH]c2C)cc1`: 1.02%; for `CCC[C@@H]1CN(C(=O)Cc2sc(C)nc2C)C[C@H]1C(=O)O`: -125%.
With `CCOCC(=O)N1CCC[C@]2(C[C@@H](OCc3ccncc3)CO2)C1`, the cytotoxicity at 10 µM stood at 14.5%.
With `O=C(NC1CCC1)[C@@H]1CCO[C@@H]2CCN(C3CCCC3)C[C@@H]21` the figure was 11.4%.
With `CNC(=O)[C@@]12CCC3(CCN(C(=O)COC)CC3)[C@@H]1CN(S(C)(=O)=O)C2` the figure was 4.53%; with `CCc1oc(C(=O)N2CCC(N(CC)C(C)=O)C2)cc1CN(CC)CC` (stereo not given), 8.31%; with `CS(=O)(=O)NC1CC(=O)N(c2ccccc2Cl)C1` (stereo not given), -0.585%.
The same measure for `COc1cccc(CNc2nc(O)cc(C3CC(=O)N(C)C3)n2)c1` (stereo not given): -2.24%; for `COCCN1CCN(Cc2ccc3nsnc3c2)[C@H]2CS(=O)(=O)C[C@H]21`: -5.94%.
For `O=C(C1CC1)N1CCC2(COCc3cnc(NCc4ccco4)nc32)C1` (stereo not given), the cytotoxicity at 10 µM was -1.08%.
